Test results taken from ChEMBL document CHEMBL3351342, “Synthesis and biological evaluation of phenoxyacetic acid derivatives as novel free fatty acid receptor 1 agonists” (Bioorg Med Chem, 2015).
Active and inactive are the calls of the source. The calls are words filed in the database; no cut-off is given here.

Tests used:
[1] = target: T1, Free fatty acid receptor 1 (Homo sapiens, UniProt O14842); experiment: Agonist activity at human FFA1 expressed in CHO cells assessed as ratio of increase in intracellular Ca2+ concentration in compound treated cells at 100 nM to vehicle-treated cells by Fluo-4 AM based fluorescence assay; type: functional, cell-based
T1 sequence (O14842 whole entry): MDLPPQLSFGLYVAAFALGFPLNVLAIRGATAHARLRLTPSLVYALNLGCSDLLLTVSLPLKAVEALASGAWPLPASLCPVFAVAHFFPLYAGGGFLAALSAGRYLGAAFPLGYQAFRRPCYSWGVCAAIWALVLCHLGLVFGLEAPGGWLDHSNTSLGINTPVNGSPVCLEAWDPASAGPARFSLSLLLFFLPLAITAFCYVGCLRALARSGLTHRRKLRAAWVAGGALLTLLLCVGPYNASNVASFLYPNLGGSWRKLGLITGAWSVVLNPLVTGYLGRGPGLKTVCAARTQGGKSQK
Procedure, shortened: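 Same Fluo-4 Ca2+ flux format in CHO cells stably expressing human FFA1. Single screening concentration of 100 nM. Activity expressed as A/B, the Ca2+ increase in compound-treated wells divided by that in vehicle-treated wells. Three independent experiments.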

[2] = target: T1, Free fatty acid receptor 1; experiment: Agonist activity at human FFA1 expressed in CHO cells assessed as increase in intracellular Ca2+ concentration by Fluo-4 AM based fluorescence assay; type: functional, cell-based
Procedure, shortened: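 CHO cells stably expressing human FFA1 (NM_005303), 30,000 cells/well, cultured overnight at 37 °C in 5% CO2. Loaded with 2.5 µg/mL Fluo-4 AM and 2.5 mmol/L probenecid in HBSS for 90 min at 37 °C, washed, then held 10 min in HBSS with probenecid. Ca2+ rise after adding compound at various concentrations read by fluorimetry. EC50 from curve fitting, mean of three determinations.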

Mus musculus [3] = experiment: Hypoglycemic effect in ICR mouse assessed as improvement in glucose intolerance at 20 mg/kg, po dosed 30 mins before oral glucose challenge by oral glucose tolerance test; type: functional, organism-based; parameters: dose 20 mg/kg
Procedure, shortened: (§1)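 Male ICR mice, 10 weeks old, fasted 12 h and randomized (n = 6). Single oral dose of 20 mg/kg as a suspension in 0.5% methylcellulose (1.0 mL/kg), given 30 min before an oral glucose load of 2 g/kg (20% solution). Blood glucose read by test strip at −30, 0, 15, 30, 60 and 120 min. AUC0–120 min calculated; mean ± SEM.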

[4] = Half life in Sprague-Dawley rat at 1 mg/kg, po; type: ADME, organism-based; parameters: dose 1 mg/kg, route oral; conditions: in vivo
Procedure, shortened: (§2)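 Fasted male SD rats (n = 3). Dosed 1 mg/kg iv (0.5 mg/mL, 2 mL/kg) or 1 mg/kg po (1 mg/mL, 1 mL/kg), both in 0.5% methylcellulose. Tail-vein blood in EDTA sampled from 5 min to 36 h. Plasma proteins precipitated with acetonitrile containing internal standard, then analysed by LC-MS/MS. Parameters derived from mean concentrations at each time point.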

[5] = Clearance in Sprague-Dawley rat at 1 mg/kg, iv; type: ADME, organism-based; parameters: dose 1 mg/kg, route intravenous; conditions: in vivo; procedure, shortened: as §2
[6] = AUC (0 to 8 hrs) in Sprague-Dawley rat at 1 mg/kg, po; type: ADME, organism-based; parameters: time < 8 hr, dose 1 mg/kg, route oral; conditions: plasma; procedure, shortened: as §2
[7] = Volume of distribution in Sprague-Dawley rat at 1 mg/kg, iv; type: ADME, organism-based; parameters: dose 1 mg/kg, route intravenous; conditions: in vivo; procedure, shortened: as §2
Mus musculus [8] = experiment: Hypoglycemic effect in ICR mouse assessed as reduction in glucose AUC (0 to 120 mins) at 20 mg/kg, po dosed 30 mins before oral glucose challenge by oral glucose tolerance test; type: functional; parameters: scale not given: the % may be the effect or the level left; procedure, shortened: as §1
[9] = Half life in Sprague-Dawley rat at 1 mg/kg, iv; type: ADME, organism-based; parameters: dose 1 mg/kg, route intravenous; conditions: in vivo; procedure, shortened: as §2
[10] = Cmax in Sprague-Dawley rat at 1 mg/kg, po; type: ADME, organism-based; parameters: dose 1 mg/kg, route oral; conditions: in vivo; procedure, shortened: as §2
Mus musculus [11] = experiment: Antihyperglycemic effect in type 2 diabetic C57BL/6 mouse assessed as reduction in blood glucose level at 60 mg/kg, po administered as single dose; type: functional, organism-based; parameters: dose 60 mg/kg
Procedure, shortened: (§3)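 Type 2 diabetes model: male C57BL/6 mice on high-fat diet (45% fat) for 4 weeks, STZ 80 mg/kg ip, then high-fat diet for another 4 weeks. Fasting glucose ≥11.1 mmol/L counted as diabetic. Mice fasted 12 h and randomized by weight and glucose (n = 6). Single oral dose of 30–100 mg/kg in 0.5% methylcellulose given 30 min before an oral glucose load of 1 g/kg. Glucose read by strip to 120 min; AUC0–120 min; mean ± SD.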

[12] = Oral bioavailability in Sprague-Dawley rat at 1 mg/kg; type: ADME, organism-based; conditions: in vivo; procedure, shortened: as §2
[13] = Tmax in Sprague-Dawley rat at 1 mg/kg, po; type: ADME, organism-based; parameters: dose 1 mg/kg, route oral; conditions: in vivo; procedure, shortened: as §2
Mus musculus [14] = experiment: Antihyperglycemic effect in type 2 diabetic C57BL/6 mouse assessed as reduction in blood glucose level at 30 to 100 mg/kg, po; type: functional, organism-based; procedure, shortened: as §3

## Cc1cc(OCCCS(C)(=O)=O)cc(C)c1-c1cccc(COc2ccc(OCC(=O)O)c(Cl)c2)c1
[1]
  Ratio: 6.18
[2]
  EC50: 92.6 nM
Mus musculus [3]
  Activity: Active

## Cc1cc(OCc2cccc(-c3c(C)cc(OCCCS(C)(=O)=O)cc3C)c2)ccc1OCC(=O)O
[1]
  Ratio: 5.64
[2]
  EC50: 153 nM
Mus musculus [3]
  Activity: Active

## Cc1cc(OCCCS(C)(=O)=O)cc(C)c1-c1cccc(COc2ccc(OC(C)C(=O)O)cc2)c1 (configuration not stated)
[1]
  Ratio: 4.04
[2]
  EC50: 389 nM
Mus musculus [3]
  Activity: Active

## Cc1cc(OCCCS(C)(=O)=O)cc(C)c1-c1cccc(COc2ccc(OC(C)(C)C(=O)O)cc2)c1
[1]
  Ratio: 2.45

## Cc1cc(OCc2cccc(-c3c(C)cc(OCCCS(C)(=O)=O)cc3C)c2)cc(C)c1OC(C)(C)C(=O)O
[1]
  Ratio: 1.6

## CCc1cc(OCc2cccc(-c3c(C)cc(OCCCS(C)(=O)=O)cc3C)c2)ccc1OC(C)(C)C(=O)O
[1]
  Ratio: 1.48

## Cc1cc(OCCCS(C)(=O)=O)cc(C)c1-c1cccc(COc2ccc(OC(C)(C)C(=O)O)c(F)c2)c1
[1]
  Ratio: 3.06

## CCc1cc(OCc2cccc(-c3c(C)cc(OCCCS(C)(=O)=O)cc3C)c2)ccc1OCC(=O)O
[1]
  Ratio: 3.19

## CCC(Oc1ccc(OCc2cccc(-c3c(C)cc(OCCCS(C)(=O)=O)cc3C)c2)cc1)C(=O)O (configuration not stated)
[1]
  Ratio: 3.04

## Cc1cc(OCCCS(C)(=O)=O)cc(C)c1-c1cccc(COc2ccc(OCC(=O)O)c(F)c2)c1
[4]
  half-life: 3.27 h
[5]
  clearance: 1.83 mL/min/kg
[6]
  AUC(0-t) at 8 h: 5340 ng·h/mL
[7]
  Vd: 0.26 L/kg
Mus musculus [8]
  Activity: 31%
[9]
  half-life: 4.15 h
[1]
  Ratio: 6.42
[10]
  Cmax: 1170 ng/mL
Mus musculus [11]
  Activity: Active
[2]
  EC50: 62.3 nM
[12]
  bioavailability: 63%
[13]
  Tmax: 1 h
Mus musculus [3]
  Activity: Active
Mus musculus [14]
  Activity: Dose-dependent effect

## Cc1cc(OCCCS(C)(=O)=O)cc(C)c1-c1cccc(COc2ccc3c(c2)OC[C@H]3CC(=O)O)c1
Mus musculus [8]
  Activity: 29.3%
Mus musculus [3]
  Activity: Active

## COc1cc(OCc2cccc(-c3c(C)cc(OCCCS(C)(=O)=O)cc3C)c2)ccc1OC(C)(C)C(=O)O
[1]
  Ratio: 1.81

## Cc1cc(OCCCS(C)(=O)=O)cc(C)c1-c1cccc(COc2ccc(OC(C)(C)C(=O)O)c(Cl)c2)c1
[1]
  Ratio: 3.04

## Cc1cc(OCCCS(C)(=O)=O)cc(C)c1-c1cccc(COc2ccc(OCC(=O)O)cc2)c1
[1]
  Ratio: 6.04
[2]
  EC50: 121 nM
Mus musculus [3]
  Activity: Active

## COc1cc(OCc2cccc(-c3c(C)cc(OCCCS(C)(=O)=O)cc3C)c2)ccc1OCC(=O)O
[1]
  Ratio: 2.02
